Measurements as given in paper PMC3113683 (Biochemistry, 2009).

B1: LYP/S227: inactive mutant of LYP (protein, UniProt Q9Y2R2 1-807, looked up, variant C227S)
Tyrosine-protein phosphatase …: MDQREILQKFLDEAQSKKITKEEFANEFLKLKRQSTKYKADKTYPTTVAEKPKNIKKNRYKDILPYDYSRVELSLITSDEDSSYINANFIKGVYGPKAYIATQGPLSTTLLDFWRMIWEYSVLIIVMACMEYEMGKKKCERYWAEPGEMQLEFGPFSVSCEAEKRKSDYIIRTLKVKFNSETRTIYQFHYKNWPDHDVPSSIDPILELIWDVRCYQEDDSVPICIHSSAGCGRTGVICAIDYTWMLLKDGIIPENFSVFSLIREMRTQRPSLVQTQEQYELVYNAVLELFKRQMDVIRDKHSGTESQAKHCIPEKNHTLQADSYSPNLPKSTTKAAKMMNQQRTKMEIKESSSFDFRTSEISAKEELVLHPAKSSTSFDFLELNYSFDKNADTTMKWQTKAFPIVGEPLQKHQSLDLGSLLFEGCSNSKPVNAAGRYFNSKVPITRTKSTPFELIQQRETKEVDSKENFSYLESQPHDSCFVEMQAQKVMHVSSAELNYSLPYDSKHQIRNASNVKHHDSSALGVYSYIPLVENPYFSSWPPSGTSSKMSLDLPEKQDGTVFPSSLLPTSSTSLFSYYNSHDSLSLNSPTNISSLLNQESAVLATAPRIDDEIPPPLPVRTPESFIVVEEAGEFSPNVPKSLSSAVKVKIGTSLEWGGTSEPKKFDDSVILRPSKSVKLRSPKSELHQDRSSPPPPLPERTLESFFLADEDCMQAQSIETYSTSYPDTMENSTSSKQTLKTPGKSFTRSKSLKILRNMKKSICNSCPPNKPAESVQSNNSSSFLNFGFANRFSKPKGPRNPPPTWNI
B2: LYP423: LYP truncation, amino acids 1−423 (protein, UniProt Q9Y2R2 1-423, looked up, fragment)
chain: MDQREILQKFLDEAQSKKITKEEFANEFLKLKRQSTKYKADKTYPTTVAEKPKNIKKNRYKDILPYDYSRVELSLITSDEDSSYINANFIKGVYGPKAYIATQGPLSTTLLDFWRMIWEYSVLIIVMACMEYEMGKKKCERYWAEPGEMQLEFGPFSVSCEAEKRKSDYIIRTLKVKFNSETRTIYQFHYKNWPDHDVPSSIDPILELIWDVRCYQEDDSVPICIHCSAGCGRTGVICAIDYTWMLLKDGIIPENFSVFSLIREMRTQRPSLVQTQEQYELVYNAVLELFKRQMDVIRDKHSGTESQAKHCIPEKNHTLQADSYSPNLPKSTTKAAKMMNQQRTKMEIKESSSFDFRTSEISAKEELVLHPAKSSTSFDFLELNYSFDKNADTTMKWQTKAFPIVGEPLQKHQSLDLGSLLFE
B3: LYP300/S227: inactive mutant of LYP300 (protein, UniProt Q9Y2R2 1-300, looked up, fragment C227S)
chain: MDQREILQKFLDEAQSKKITKEEFANEFLKLKRQSTKYKADKTYPTTVAEKPKNIKKNRYKDILPYDYSRVELSLITSDEDSSYINANFIKGVYGPKAYIATQGPLSTTLLDFWRMIWEYSVLIIVMACMEYEMGKKKCERYWAEPGEMQLEFGPFSVSCEAEKRKSDYIIRTLKVKFNSETRTIYQFHYKNWPDHDVPSSIDPILELIWDVRCYQEDDSVPICIHSSAGCGRTGVICAIDYTWMLLKDGIIPENFSVFSLIREMRTQRPSLVQTQEQYELVYNAVLELFKRQMDVIRDK

Key:
[1] = system: LYP; type: biochemical, human; conditions: Figure 2D; Vmax, 1 nM enzyme, 0.16 mM peptide, triplicate
[2] = system: LYP; type: biochemical, human; conditions: Figure 2C; Vmax, 1 nM enzyme, 0.4 mM DiFMUP, triplicate
Method in brief: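 FLAG-tagged full-length LYP and C-terminal truncations (aa 1−300, 1−423, 1−517, 1−600) were expressed in baculovirus-infected Sf9 cells. They were purified on M2-FLAG beads, eluted with FLAG peptide plus DTT into 50 mM Tris-HCl pH 8.0, 0.5 mM EDTA, 1 mM DTT (>80% pure). Activity was measured under Vmax conditions in 50−100 mM Bis-Tris pH 6.0, 1−5 mM DTT. DiFMUP hydrolysis was followed continuously by fluorescence (ex 360, em 460 nm), with background subtracted using no-enzyme triplicates.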

| Molecule | Phosphatase activity on pTyr peptide [1] | Phosphatase activity on DiFMUP [2] |
| --- | --- | --- |
| B1 | did not exhibit any activity | did not exhibit any activity |
| B2 | slightly increased activity | slightly increased activity |
| B3 | did not exhibit any activity | did not exhibit any activity |
